In ChEMBL document CHEMBL1142061, “The 6-fluoro-8-methoxy quinolone gatifloxacin down-regulates interleukin-8 production in prostate cell line PC-3” (Antimicrob Agents Chemother, 2007):
Active and inactive are the calls of the source. The rule behind the calls is not given here.

Legend:
PC-3 [1] = experiment: Reduction of Mycoplasma hominis-stimulated IL8 secretion in human PC3 cells; assay type: functional; set-up: scale not given: the % may be the effect or the level left
Procedure, shortened: (§1)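 Cells seeded, transfected 24 h later, given GFLX 16 μg/ml 24 h after transfection. Then serum-free medium with fresh GFLX plus stimulus: PGN 1 μg/ml, M. hominis membrane fraction 0.1 μg/ml or […] for 6 h; TNF-α 10 ng/ml for 2 h. IL-8 in supernatant by ELISA; means ± SD, three experiments.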

PC-3 [2] = experiment: Suppression of PMA-stimulated IL8 secretion in human PC3 cells; assay type: functional; procedure, shortened: as §1
PC-3 [3] = experiment: Suppression of TNF alpha-stimulated IL8 secretion in human PC3 cells; assay type: functional, cell-based; procedure, shortened: as §1
PC-3 [4] = experiment: Suppression of 0.1 ng/ml LPS-stimulated IL8 secretion in human PC3 cells; assay type: functional
PC-3 [5] = experiment: Suppression of 1 ng/ml LPS-stimulated IL8 secretion in human PC3 cells; assay type: functional
PC-3 [6] = experiment: Suppression IL8 secretion in human PC3 cells at 16 ug/ml added simultaneously with TNF alpha; assay type: functional
Procedure, shortened: (§2)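 PC-3 cells seeded 2 × 10^5/well and grown 24 h. GFLX 16 μg/ml added together with TNF-α (0, 5, 10, 25 ng/ml), or 30 or 60 min after it. Total TNF-α exposure 120 min. Secreted IL-8 measured by ELISA; means ± SD of three experiments.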

PC-3 [7] = experiment: Suppression of TNF alpha-stimulated IL8 secretion in human PC3 cells at 16 ug/ml added 30 mins after stimulation; assay type: functional; details: PC-3, 0.5 h; procedure, shortened: as §2
PC-3 [8] = experiment: Suppression of TNF alpha-stimulated IL8 secretion in human PC3 cells at 16 ug/ml added 60 mins after stimulation; assay type: functional, cell-based; procedure, shortened: as §2
PC-3 [9] = experiment: Inhibition of peptidoglycan-induced NF kappaB activation in human PC3 cells at 16 ug/ml; assay type: functional, cell-based
Procedure, shortened: (§3)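 Cells transiently transfected (FuGENE 6) with NF-κB firefly luciferase reporter plus pRL-TK Renilla control. After 24 h, GFLX 16 μg/ml for 24 h, then serum-free medium with GFLX again. Stimulation: PGN 1 μg/ml or M. hominis membrane fraction 0.1 μg/ml for 6 h, TNF-α 10 ng/ml for 2 h. Dual luciferase read-out; three experiments.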

PC-3 [10] = experiment: Cytotoxicity against human PC3 cells at 2 ug/ml relative to control; assay type: cell-based
Procedure, shortened: (§4)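 PC-3 cells seeded 5 × 10^4/well, grown 24 h, then exposed to GFLX (from 2 mg/ml stock in 0.1 N NaOH; equal NaOH as control) for 48 h. Viability read with a modified MTT method (cell counting kit 8), expressed as % of untreated controls; mean ± SD, n = 3.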

PC-3 [11] = experiment: Cytotoxicity against human PC3 cells at 4 ug/ml relative to control; assay type: cell-based; procedure, shortened: as §4
PC-3 [12] = experiment: Cytotoxicity against human PC3 cells at 16 ug/ml relative to control; assay type: cell-based; procedure, shortened: as §4
PC-3 [13] = experiment: Decrease in IL8 secretion in human PC3 cells; assay type: functional, cell-based
Procedure, shortened: (§5)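 PC-3 cells seeded 2 × 10^5/well, grown 24 h, washed with PBS and switched to serum-free RPMI 1640. GFLX added (0.1 N NaOH vehicle control) and cells incubated 24 h without stimulus. IL-8 in medium quantified by ELISA; means ± SD of three experiments.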

PC-3 [14] = experiment: Decrease in IL8 secretion in human PC3 cells at 4 ug/ml; assay type: functional; set-up: scale not given: the % may be the effect or the level left; procedure, shortened: as §5
PC-3 [15] = experiment: Decrease in IL8 secretion in human PC3 cells at 16 ug/ml; assay type: functional; set-up: scale not given: the % may be the effect or the level left; procedure, shortened: as §5
PC-3 [16] = experiment: Reduction of peptidoglycan-stimulated IL8 secretion in human PC3 cells; assay type: functional; set-up: scale not given: the % may be the effect or the level left; procedure, shortened: as §1
PC-3 [17] = experiment: Inhibition of Mycoplasma hominis-induced NF kappaB activation in human PC3 cells at 16 ug/ml; assay type: functional, cell-based; procedure, shortened: as §3
PC-3 [18] = experiment: Inhibition of TNF alpha-induced NF kappaB activation in human PC3 cells at 16 ug/ml; assay type: functional, cell-based; procedure, shortened: as §3
PC-3 [19] = experiment: Inhibition of TNF alpha-stimulated IL8 mRNA expression in human PC3 cells at 16 ug/ml after 48 hrs; assay type: functional, cell-based
Procedure, shortened: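 PC-3 cells seeded 4 × 10^5 per 35-mm dish, grown 24 h, then GFLX 16 μg/ml for 48 h with medium and drug refreshed every 24 h. Cells moved to serum-free RPMI with GFLX and given TNF-α 10 ng/ml for 4 h. TRIzol RNA, oligo(dT) RT, 23-cycle PCR for IL-8 and β-actin. Densitometric IL-8/β-actin band ratio.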

PC-3 [20] = experiment: Suppression of TNF alpha-stimulated IL8 promoter activity in human PC3 cells; assay type: functional, cell-based
Procedure, shortened: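 PC-3 cells transfected with IL-8 promoter (−1481 to +44 bp) in pGL3-Basic plus pRL-TK. 24 h later, GFLX at 0, 2, 4 or 16 μg/ml for 24 h. Serum-free medium with same GFLX and TNF-α 10 ng/ml for 2 h. Dual luciferase read-out; means ± SD, three experiments.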

PC-3 [21] = experiment: Suppression of TNF alpha-stimulated IL8 D-170 mutant promoter activity in human PC3 cells at 16 ug/ml dual luciferase reporter assay; assay type: functional, cell-based
Procedure, shortened: (§6)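 PC-3 cells seeded 4 × 10^4/well and transfected with an IL-8 5′-deletion luciferase construct plus pRL-TK. 24 h later, GFLX 16 μg/ml for 24 h. Then serum-free medium, fresh GFLX and TNF-α 10 ng/ml for 2 h. Promoter activity by dual luciferase assay; means ± SD of three experiments.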

PC-3 [22] = experiment: Suppression of TNF alpha-stimulated IL8 D-240 mutant promoter activity in human PC3 cells at 16 ug/ml dual luciferase reporter assay; assay type: functional, cell-based; procedure, shortened: as §6
PC-3 [23] = experiment: Suppression of TNF alpha-stimulated IL8 D-188 mutant promoter activity in human PC3 cells at 16 ug/ml dual luciferase reporter assay; assay type: functional, cell-based; procedure, shortened: as §6
[24] = Decrease in IL8 secretion in human prostatic myofibroblast cells at 4 ug/ml; assay type: functional; set-up: scale not given: the % may be the effect or the level left
[25] = Decrease in IL8 secretion in human prostatic myofibroblast cells at 16 ug/ml; assay type: functional; set-up: scale not given: the % may be the effect or the level left
PC-3 [26] = experiment: Suppression of TNF alpha-stimulated IL8 mutant promoter activity in human PC3 cells at 16 ug/ml by dual luciferase reporter assay

**Q.** Which results are given for `COc1c(N2CCNC(C)C2)c(F)cc2c(=O)c(C(=O)O)cn(C3CC3)c12` (stereo unspecified) [GATIFLOXACIN]?
**A.** Activity (PC-3 [1]): 52%; Activity (PC-3 [2]): 34%; Activity (PC-3 [3]): Active; Activity (PC-3 [4]): 19%; Activity (PC-3 [5]): 16%; Activity (PC-3 [6]): 37%; inhibition at 16 µg/mL (PC-3 [7]): 25%; Activity (PC-3 [8]): Active; Activity (PC-3 [9]): inactive; Activity (PC-3 [10]): 97.6%; Activity (PC-3 [11]): 100%; Activity (PC-3 [12]): 96.6%; Activity (PC-3 [13]): Dose-dependent effect; Activity (PC-3 [14]): 22%; Activity (PC-3 [15]): 38%; Activity (PC-3 [16]): 42%; Activity (PC-3 [17]): inactive; Activity (PC-3 [18]): inactive; Activity (PC-3 [19]): Active; Activity (PC-3 [20]): Active; Activity (PC-3 [21]): inactive; Activity (PC-3 [22]): Active; Activity (PC-3 [23]): Active; Activity [24]: 19%; Activity [25]: 50%; Activity (PC-3 [26]): Active
